miR122 inh = blocks miR-122 activity in Huh7 sensor cells | activation (reporter increase), % at 12.5 µM | Huh7 miR-122 Renilla luciferase sensor, 48 h; neutral wells = 0, positive control = 100 | AID 602342 | 0.3% of 340,000 active;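 active = mean replicate activation score at least 90 and every replicate individually at or above 90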;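 also: higher luciferase means less miR-122 activity so hits act as miR-122 inhibitors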
CAL PDZ FP-1 = blocks peptide binding to human CAL PDZ domain | Q9HD26 | purified CAL PDZ, TMR-peptide fluorescence polarization, 1 h | inhibition, % at 20 µM | 0.02% of 330,000 active | AID 504414;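 active = highest replicate inhibition of at least 40%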
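Control set: unlabelled peptide and DMSO controls / Material: purified CerCALP PDZ construct / Timing: 1 h incubation at room temperature before polarization reading / Doses: 20 µM, one dose / Detection: fluorescence polarization (mP)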
SR-BI DiI inh = blocks mouse SR-BI lipid uptake from DiI-HDL; AID 488896; ldlA[mSR-BI] CHO cells, DiI-HDL uptake fluorescence, 3 h; Q61009; 0.96% of 320,000 active; inhibition, % at 12.5 µM;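 active = mean replicate inhibition of at least 70% and a set share of replicates each scoring 70 or more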
Target sequence (Q61009 whole entry, looked up): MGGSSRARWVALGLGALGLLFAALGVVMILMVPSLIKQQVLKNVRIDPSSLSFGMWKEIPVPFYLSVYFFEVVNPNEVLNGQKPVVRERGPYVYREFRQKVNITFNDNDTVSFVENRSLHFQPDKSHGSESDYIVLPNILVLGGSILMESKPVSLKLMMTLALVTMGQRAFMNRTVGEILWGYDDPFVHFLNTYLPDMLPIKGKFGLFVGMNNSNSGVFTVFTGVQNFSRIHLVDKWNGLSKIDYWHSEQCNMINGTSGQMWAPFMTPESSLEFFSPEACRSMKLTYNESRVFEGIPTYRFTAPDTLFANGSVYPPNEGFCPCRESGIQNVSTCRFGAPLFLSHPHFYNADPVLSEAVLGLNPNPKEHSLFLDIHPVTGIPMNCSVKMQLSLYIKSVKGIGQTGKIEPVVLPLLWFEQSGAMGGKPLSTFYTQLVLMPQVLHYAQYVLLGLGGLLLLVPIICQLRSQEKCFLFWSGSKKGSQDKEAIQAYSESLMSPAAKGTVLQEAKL
SR-BI DiI-HDL act = activators of SR-BI mediated HDL lipid uptake; CHO ldlA[mSR-BI] cells, DiI-HDL uptake fluorescence, 3 h; 100 = double the neutral-control signal; activation, % at 12.5 µM; 0.096% of 320,000 active;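 active = mean replicate activation of at least 60% and every replicate at or above 60%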
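Test system: SR-BI-overexpressing, LDLR-lacking CHO cells; Medium: Ham's F12 with 0.5% BSA, HEPES 25 mM, pH 7.4; Schedule: 3 h, 37 °C; Technique: bottom-read fluorescence, 550/595 nm.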
ARNT TACC3 PPI = disruptors of human ARNT/TACC3 interaction. Q9Y6A5. AlphaScreen His-ARNT PAS-B/GST-TACC3 binding, luminescence; TACC3 fragment carries E629A point mutation. inhibition, % at 9.99 µM. 0.66% of 390,000 active. AID 623870;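 active = mean inhibition of replicates at least 50% and at least half of replicates each reaching 50%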
CAL PDZ FP-2 = CAL PDZ (human) peptide binding inhibition. Q9HD26. purified CAL PDZ, TMR-peptide fluorescence polarization, 1 h. inhibition, % at 24.9 µM. 0.92% of 300,000 active;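 active = mean inhibition of at least 30% with at least half of replicates also reaching 30%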
Of the large screens only hits and unclear results are named; the others gave an inactive call; ! = a repeat was not active. The list is not random: actives were taken first. Their share in the collection is about 2.1%.

Cc1cccc(NC(=S)NCc2ccc3c(c2)OCO3)c1C	CAL PDZ FP-2 50 (no result: miR122 inh)
CCc1c(C)nc(SCC(=O)N2CCN(c3ccccc3OC)CC2)[nH]c1=O	none
O=C(CN1CC(=O)Oc2ccccc21)OCC(=O)c1cccc(Br)c1	ARNT TACC3 PPI 73
COc1cc2c(cc1OC)CN(c1nc(-c3cccnc3)nc3ccccc13)CC2	CAL PDZ FP-2 71
COc1cc(NC(=O)c2ccccc2[N+](=O)[O-])ccc1NC(=O)c1cc2ccccc2o1	SR-BI DiI inh 77 (no result: miR122 inh)
N#Cc1ccc2c(c1)nc1ccccn12	none (no result: miR122 inh)
NC(CO)C(=O)NNCc1ccc(O)c(O)c1O (stereo not drawn)	ARNT TACC3 PPI 57
CC(C)NC(=O)N(C)C[C@H]1Oc2ccc(NS(=O)(=O)c3ccc(F)cc3)cc2C(=O)N([C@H](C)CO)C[C@H]1C	none (no result: CAL PDZ FP-1, SR-BI DiI inh, SR-BI DiI-HDL act, CAL PDZ FP-2)
COc1ccc(CC(=O)Nc2cc3oc4ccccc4c3cc2OC)cc1	none
CNC[C@H]1OCCCC[C@@H](C)Oc2ccc(NC(=O)Nc3ccccc3)cc2C(=O)N([C@@H](C)CO)C[C@H]1C	none (no result: CAL PDZ FP-1, SR-BI DiI inh, SR-BI DiI-HDL act, CAL PDZ FP-2)
CC1=NN(c2ccccc2)C(=O)/C1=C/c1cc(C)n(C2CC2)c1C	SR-BI DiI inh 72 (no result: miR122 inh)
COc1ccc(-n2nc(C(=O)NCC(=O)N3CCC(C)CC3)c3ccccc3c2=O)cc1	CAL PDZ FP-2 47
O=C(O)CN(CC(=O)O)CC(=O)O	ARNT TACC3 PPI 65
C[C@@H]1CN([C@@H](C)CO)C(=O)c2cc(NS(=O)(=O)c3ccc(Cl)cc3)ccc2O[C@@H]1CN(C)S(C)(=O)=O	none (no result: CAL PDZ FP-1, SR-BI DiI inh, SR-BI DiI-HDL act, ARNT TACC3 PPI, CAL PDZ FP-2)
CCNC(=O)C[C@@H]1CC[C@@H]2[C@H](COC[C@@H](O)CN2C(=O)Nc2cccc(OC)c2)O1	none (no result: CAL PDZ FP-1, SR-BI DiI inh, SR-BI DiI-HDL act, CAL PDZ FP-2)
O=c1[nH]c(=S)[nH]c2nc(-c3ccccc3)cnc12	none (no result: miR122 inh)
O=C(c1ccc2c(c1)OCO2)N1C[C@H]2[C@@H](c3ccccc31)[C@@H](CO)N2CC1CCCC1	none (no result: CAL PDZ FP-1, SR-BI DiI inh, SR-BI DiI-HDL act, CAL PDZ FP-2)
COc1cc2c(cc1NC(=O)CN(C)Cc1cccc(OC)c1OC)oc1ccccc12	none (no result: miR122 inh, ARNT TACC3 PPI)
COc1ccc(CN2CCn3ncc(C(=O)Nc4cc(C)cc(C)c4)c3C2=O)cc1	SR-BI DiI inh 74.3
C[C@@H]1CN([C@@H](C)CO)C(=O)c2cc(NC(=O)C3CCCCC3)ccc2O[C@H]1CN(C)Cc1ccc(-c2ccccc2)cc1	none (no result: CAL PDZ FP-1, SR-BI DiI inh, SR-BI DiI-HDL act, CAL PDZ FP-2)
C[C@H](CO)N1C[C@H](C)[C@@H](CN(C)Cc2ccc(Cl)c(Cl)c2)OCCCC[C@H](C)Oc2ccc(NS(=O)(=O)c3ccc(Cl)cc3)cc2C1=O	none (no result: CAL PDZ FP-1, SR-BI DiI inh, SR-BI DiI-HDL act, CAL PDZ FP-2)
CCOC(=O)c1cnn(-c2ccccc2)c1NC(=O)CN1CCCCC1	CAL PDZ FP-2 34
COc1ccc(-c2cc(C(=O)N/N=C/c3ccc(OC)c(COCC(F)(F)C(F)F)c3)c3ccccc3n2)c(OC)c1	SR-BI DiI inh 79.5
C[C@@H]1CCCCO[C@@H](CN(C)S(=O)(=O)c2cccs2)[C@@H](C)CN([C@H](C)CO)C(=O)c2cc(NC(=O)NC3CCCCC3)ccc2O1	none (no result: CAL PDZ FP-1, SR-BI DiI inh, SR-BI DiI-HDL act, CAL PDZ FP-2)
O=C(Cc1ccncc1)NCC[C@@H]1CC[C@H](NC(=O)C2CCCCC2)[C@H](CO)O1	none (no result: miR122 inh, CAL PDZ FP-1, SR-BI DiI inh, SR-BI DiI-HDL act, CAL PDZ FP-2)
COc1cc(NC(=O)c2cc(-c3ccccc3)nc3c2cnn3C(C)C)cc(OC)c1OC	none
CCOC(=O)c1sc(NC(=O)CSc2nc(C)cc(C)c2C#N)c(C#N)c1C	none
CO[C@@H]1CN(C)C(=O)c2cc(NS(C)(=O)=O)ccc2OC[C@H](C)N(C)C[C@H]1C	none (no result: miR122 inh, CAL PDZ FP-1, SR-BI DiI inh, SR-BI DiI-HDL act, CAL PDZ FP-2)
COCCN(C(=S)Nc1ccc(OC)c(Cl)c1)C1CCN(C(C)=O)CC1	none (no result: CAL PDZ FP-1, SR-BI DiI inh, SR-BI DiI-HDL act, ARNT TACC3 PPI, CAL PDZ FP-2)
O=C(CN1CC[n+]2c(-c3cccs3)csc21)c1ccc(-c2ccccc2)cc1	SR-BI DiI inh 77 (no result: miR122 inh)
Cc1cccc(C)c1NC(=S)N/N=C/c1c(Cl)cccc1Cl	CAL PDZ FP-2 33 (no result: miR122 inh)
C[C@H]1CN([C@@H](C)CO)S(=O)(=O)c2ccc(-c3cccc(C#N)c3)cc2O[C@H]1CN(C)C(=O)c1ccc(F)cc1	none (no result: CAL PDZ FP-1, SR-BI DiI inh, SR-BI DiI-HDL act, CAL PDZ FP-2)
C[C@H](CO)N1C[C@H](C)[C@@H](CN(C)C(=O)c2ccc3c(c2)OCO3)Oc2ncc(C3=CCCCC3)cc2C1=O	none (no result: CAL PDZ FP-1, SR-BI DiI inh, SR-BI DiI-HDL act, CAL PDZ FP-2)
COc1ccc(OC)c(C(=O)COC(=O)c2cccnc2SC)c1	CAL PDZ FP-2 35.3
CCOC(=O)c1c(Nc2ccc(Cl)cc2)sc(/C=C2\C=Nc3ccccc32)c1O	miR122 inh 107!, SR-BI DiI inh 91
Cc1ccc(O)c(NC2=C(Cl)C(=O)N(Cc3ccccc3)C2=O)c1	SR-BI DiI inh 77 (no result: miR122 inh, CAL PDZ FP-2)
CCC(=O)Nc1ccc(Cl)c(NC(=O)c2ccc(Br)o2)c1	SR-BI DiI inh 76 (no result: SR-BI DiI-HDL act)
CN(C)CC(=O)Nc1ccc2c(c1)[C@@H]1C[C@@H](CC(=O)N3CCOCC3)O[C@@H](CO)[C@@H]1O2	none (no result: CAL PDZ FP-1, SR-BI DiI inh, SR-BI DiI-HDL act, CAL PDZ FP-2)

Bioassay records (PubChem BioAssay)
